Values after ≈ are worked out from the molar mass of the structure shown.
Key:
Plasma [1] = experiment: Antithrombin activity in New Zealand white rabbit plasma assessed as prothrombin time at 25 uM by coagulometer; format: functional, Oryctolagus cuniculus
[2] = Solubility of the compound in water by UV-visible spectrophotometry relative to scutellarein; format: physicochemical
Plasma [3] = experiment: Antithrombin activity in New Zealand white rabbit plasma assessed as activated partial thromboplastin time at 25 uM by coagulometer; format: functional, Oryctolagus cuniculus
[4] = tested on: Radical scavenging activity; experiment: Antioxidant activity assessed as inhibition of DPPH radical by spectrophotometric analysis […]; format: functional
Summary of the method: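 Sample in DMSO mixed with an equal volume of 0.2 mM ethanolic DPPH. Test compounds spanned […], alongside reference antioxidants and a DMSO control. Reaction ran 30 min at 25 °C, then absorbance was read at 517 nm on a microplate reader. Scavenging % = (1 − A_test/A_control) × 100, with A_control taken from DMSO alone.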

[5] = Solubility of the compound in water by UV-visible spectrophotometry; format: physicochemical
Plasma [6] = experiment: Antithrombin activity in New Zealand white rabbit plasma assessed as fibrinogen content at 25 uM by coagulometer; format: functional, Oryctolagus cuniculus
Plasma [7] = experiment: Antithrombin activity in New Zealand white rabbit plasma assessed as thrombin time at 25 uM by coagulometer; format: functional, Oryctolagus cuniculus
[8] = Absolute bioavailability in po dosed Beagle dog; format: ADME, organism-based, Canis lupus familiaris; conditions: in vivo

| SMILES | PT (Plasma [1]) [s] | fold change (FC) [2] | APTT (Plasma [3]) [s] | IC50 [4] [µM] | solubility [5] [µM] | Activity (Plasma [6]) [g/L] | TT (Plasma [7]) [s] | bioavailability [8] [%] |
| --- | --- | --- | --- | --- | --- | --- | --- | --- |
| CN(C)Cc1c(O)c(O)c(O)c2c(=O)cc(-c3ccc(O)cc3)oc12 | 7.45 | 1.23 | 34.23 | 26.5 | 8.58 (≈ 2.95 µg/mL) | 5.56 | 12.58 |  |
| CCN(CC)Cc1c(O)c(O)c(O)c2c(=O)cc(-c3ccc(O)cc3)oc12 | 7.55 | 1.11 | 34.62 | 25 | 7.71 (≈ 2.86 µg/mL) | 5.36 | 12.63 |  |
| CC(C)N(Cc1c(O)c(O)c(O)c2c(=O)cc(-c3ccc(O)cc3)oc12)C(C)C | 7.47 | 1.15 | 34.52 | 30.1 | 7.97 (≈ 3.18 µg/mL) | 5.54 | 11.75 |  |
| O=c1cc(-c2ccc(O)cc2)oc2c(CN3CCOCC3)c(O)c(O)c(O)c12 | 7.84 | 1.67 | 35.48 | 30.9 | 11.6 (≈ 4.48 µg/mL) | 5.26 | 14.48 |  |
| CN1CCN(Cc2c(O)c(O)c(O)c3c(=O)cc(-c4ccc(O)cc4)oc23)CC1 | 7.71 | 1.05 | 35.42 | 32.5 | 7.28 (≈ 2.9 µg/mL) | 5.46 | 14.4 |  |
| CCN1CCN(Cc2c(O)c(O)c(O)c3c(=O)cc(-c4ccc(O)cc4)oc23)CC1 | 7.41 | 1.02 | 35.15 | 32.4 | 7.07 (≈ 2.92 µg/mL) | 5.54 | 14.13 |  |
| CCCCN1CCN(Cc2c(O)c(O)c(O)c3c(=O)cc(-c4ccc(O)cc4)oc23)CC1 | 7.4 | 1.31 | 35.01 | 32.7 | 9.11 (≈ 4.01 µg/mL) | 5.56 | 13.45 |  |
| O=c1cc(-c2ccc(O)cc2)oc2cc(O)c(O)c(O)c12 [SCUTELLAREIN] | 7.34 |  | 33.36 | 24 | 6.95 (≈ 1.99 µg/mL) | 5.96 | 10.25 |  |
| O=C(O)[C@H]1O[C@@H](Oc2cc3oc(-c4ccc(O)cc4)cc(=O)c3c(O)c2O)[C@H](O)[C@@H](O)[C@@H]1O [SCUTELLARIN] |  |  |  |  |  |  |  | 0.4 |

Reference: ChEMBL document CHEMBL2203222, “Mannich bases of scutellarein as thrombin-inhibitors: design, synthesis, biological activity and solubility” (Bioorg Med Chem, 2012)
